From ChEMBL document CHEMBL4680287, “Ibrexafungerp: An orally active β-1,3-glucan synthesis inhibitor” (Bioorg Med Chem Lett, 2021) come the findings set out here.

≈ marks a conversion by molar mass, not a printed value.

The test system of experiment [1] is Aspergillus fumigatus. Put plainly: Antifungal activity against Aspergillus fumigatus MF5668 infected in DBA/2N mouse assessed as mouse survival at 0.5 mg/kg, ip bid administered for 7 days starting from 15 to 30 mins post infection and measured up to 21 days relative to control. It counts as functional. The following applies: 168 h, time 7 day. The essentials: (§1)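 DBA/2N mice were infected IV with A. fumigatus MF5668 (6.7 x 10^5 CFU/mouse) and treated IP bid for 7 days. Percent survival per dose group was scored at the end of the 21-day survival model and compared with the sham-treated control group.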

Experiment [2] concerns Aspergillus fumigatus. The experiment is described as follows: Antifungal activity against Aspergillus fumigatus MF5668 infected in DBA/2N mouse assessed as mean survival time at 0.125 mg/kg, ip bid administered for 7 days starting from 15 to 30 mins post infection and measured up to 21 days. It counts as functional. The note with it: time 7 day. The essentials:
(§2)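 DBA/2N mice were challenged IV with A. fumigatus MF5668 at 6.7 x 10^5 CFU/mouse, then dosed IP twice daily for 7 days. Survival was followed over a 21-day model, and mean survival time in days was recorded per dose group. A sham-treated control group was run alongside.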

Experiment [3] relates to Aspergillus fumigatus. Put plainly: Antifungal activity against Aspergillus fumigatus MF5668 assessed inhibition of fungal growth by measuring morphological changes measured after 24 hrs by microscopy. It is filed as functional. The note with it: read-out: MEC. The essentials: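 Microdilution per CLSI protocols in RPMI medium. Read-out is the minimum effective concentration (MEC). Run without serum and with 50% human serum.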

For experiment [4], the system named is Candida albicans. The experiment is described as follows: Antifungal activity against Candida albicans MY1055 infected in DBA/2 mouse model of disseminated candidiasis assessed as reduction in fungal burden in kidney by measuring log change in colony forming units at […], po bid for 7 days by TOKA. It counts as functional. The note with it: time 7 day. The essentials:
(§3)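 Murine disseminated candidiasis model (TOKA) in mice challenged with C. albicans MY1055 at 2.44 x 10^4 CFU/mouse. Dosed PO, or IP where stated. Kidneys collected aseptically 7 days after challenge and CFUs/g counted. Change in log CFU/g is relative to sham-treated controls; significance by two-tailed t test. Clearance is the percentage of kidneys below the detection limit.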

Experiment [5] has as its system Candida albicans. The experiment is described as follows: Antifungal activity against Candida albicans MY1055 infected in DBA/2 mouse model of disseminated candidiasis assessed as reduction in fungal burden in kidney by measuring log change in colony forming units at 0.125 mg/kg, po bid for 7 days by TOKA. It is filed as functional. The following applies: time 7 day. The essentials: as §3

For experiment [6], the system named is Candida albicans. Put plainly: Antifungal activity against Candida albicans MY1055 infected in DBA/2 mouse model of disseminated candidiasis assessed as reduction in fungal burden in kidney by measuring log change in colony forming units at 0.03 mg/kg, ip bid for 7 days by TOKA. It is filed as functional. The following applies: time 7 day. The method in brief: as §3

Experiment [7] concerns Candida albicans. Put plainly: Antifungal activity against Candida albicans MY1055 infected in ip dosed DBA/2 mouse model of disseminated candidiasis assessed as reduction in fungal burden in kidney administered bid for 7 days by TOKA. It counts as functional. The following applies: 168 h, time 7 day. The essentials:
as §3

Experiment [8] relates to Candida albicans. Put plainly: Antifungal activity against Candida albicans MY1055 infected in DBA/2 mouse model of disseminated candidiasis assessed as reduction in fungal burden in kidney by measuring log change in colony forming units at 0.125 mg/kg, ip bid for 7 days by TOKA. The note with it: time 7 day. It is filed as functional. The essentials:
as §3

For experiment [9], the system named is Candida albicans. The experiment is described as follows: Antifungal activity against Candida albicans MY1055 infected in DBA/2 mouse model of disseminated candidiasis assessed as reduction in fungal burden in kidney by measuring log change in colony forming units at 0.0078 mg/kg, ip bid for 7 days by TOKA. It counts as functional. The note with it: time 7 day. The method in brief: as §3

In experiment [10] the test system is Aspergillus fumigatus. The experiment is described as follows: Antifungal activity against Aspergillus fumigatus MF5668 infected in DBA/2N mouse assessed as mouse survival at 0.03 mg/kg, ip bid administered for 7 days starting from 15 to 30 mins post infection and measured up to 21 days relative to control. The note with it: 168 h, time 7 day. It counts as functional. The essentials:
as §1

For experiment [11], the system named is Aspergillus fumigatus. Put plainly: Antifungal activity against Aspergillus fumigatus MF5668 infected in DBA/2N mouse assessed as mean survival time at 0.03 mg/kg, ip bid administered for 7 days starting from 15 to 30 mins post infection and measured up to 21 days. It is filed as functional. The following applies: time 7 day. The essentials: as §2
Experiment [12] concerns Candida albicans. The experiment is described as follows: Antifungal activity against Candida albicans MY1055 infected in DBA/2 mouse model of disseminated candidiasis assessed as reduction in fungal burden in kidney by measuring log change in colony forming units at 0.03 mg/kg, po bid for 7 days by TOKA. It is filed as functional. The note with it: time 7 day. The method in brief: as §3

The nature of experiment [13]: Inhibition of beta-1,3-glucan synthase in Candida albicans MY1055 microsomal membrane assessed as inhibition of TCA-insoluble material formation using UDP-[3H]-glucose as substrate incubated for 2 hrs in presence of GTP by radioactivity-based assay. It counts as microsomes, Microsome. The essentials: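 GS IC50 measured using Candida albicans MY1055 microsomal membrane fragments as the enzyme source.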

For experiment [14], the system named is Candida albicans. Put plainly: Antifungal activity against Candida albicans MY1055 assessed as fungal growth inhibition measured after 24 hrs by liquid microdilution method. It is filed as functional. The method in brief:
(§4)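 Broth microdilution per CLSI protocols in RPMI medium. Read-out is the MIC, the lowest concentration completely inhibiting fungal growth. Run without serum and with added serum.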

For experiment [15], the system named is Candida albicans. The experiment is described as follows: Antifungal activity against Candida albicans MY1055 infected in DBA/2 mouse model of disseminated candidiasis assessed as reduction in fungal burden in kidney by measuring log change in colony forming units at 0.5 mg/kg, ip bid for 7 days by TOKA. It counts as functional. The following applies: time 7 day. The method in brief:
as §3

The subject of experiment [16] is Aspergillus fumigatus. The experiment is described as follows: Antifungal activity against Aspergillus fumigatus MF5668 infected in DBA/2N mouse assessed as mouse survival at 0.125 mg/kg, ip bid administered for 7 days starting from 15 to 30 mins post infection and measured up to 21 days relative to control. It is filed as functional. The following applies: 168 h, time 7 day. The method in brief:
as §1

In experiment [17] the test system is Aspergillus fumigatus. Put plainly: Antifungal activity against Aspergillus fumigatus MF5668 infected in ip dosed DBA/2N mouse assessed as 50% mouse survival administered bid administered for 7 days starting from 15 to 30 mins post infection and measured up to 21 days. The following applies: 168 h.
The subject of experiment [18] is Candida albicans. The experiment is described as follows: Antifungal activity against Candida albicans MY1055 assessed as fungal growth inhibition measured after 24 hrs in presence of 50% mouse serum by liquid microdilution method. It counts as functional. The essentials:
as §4

The subject of experiment [19] is Aspergillus fumigatus. Put plainly: Antifungal activity against Aspergillus fumigatus MF5668 infected in ip dosed DBA/2N mouse assessed as 90% mouse survival administered bid administered for 7 days starting from 15 to 30 mins post infection and measured up to 21 days. The following applies: 168 h, time 7 day. It counts as functional.
For experiment [20], the system named is Aspergillus fumigatus. Put plainly: Antifungal activity against Aspergillus fumigatus MF5668 infected in DBA/2N mouse assessed as mouse survival at 2 mg/kg, ip bid administered for 7 days starting from 15 to 30 mins post infection and measured up to 21 days relative to control. It counts as functional. The following applies: 168 h, time 7 day. The method in brief: as §1

As to `CC[C@H](C)C[C@H](C)CCCCCCCCC(=O)N[C@H]1C[C@@H](O)[C@@H](NCCN)NC(=O)[C@@H]2[C@@H](O)CCN2C(=O)[C@H]([C@H](O)CCN)NC(=O)[C@H]([C@H](O)[C@@H](O)c2ccc(O)cc2)NC(=O)[C@@H]2C[C@@H](O)CN2C(=O)[C@H]([C@@H](C)O)NC1=O` [CASPOFUNGIN], the survival at 0.5 mg/kg with Aspergillus fumigatus [1] was found to be 90%. In addition, the MST stood at 14.7 days in the experiment on Aspergillus fumigatus [2] and 13.1 days in the experiment on Aspergillus fumigatus [11]. Also, the minimal effective concentration in the experiment with Aspergillus fumigatus [3] is below 0.03 µg/mL. Besides, the Activity in the experiment with Candida albicans [4] is -4.2 deltalog10CFU; in the experiment with Candida albicans [5], -4.2 deltalog10CFU; in the experiment on Candida albicans [6], -3.28 deltalog10CFU; in the experiment with Candida albicans [8], -4 deltalog10CFU; with Candida albicans [9] it was -3.62 deltalog10CFU; in the experiment on Candida albicans [12], -2.3 deltalog10CFU. Moreover, the Activity in the experiment with Candida albicans [15] is given as -3.96 deltalog10CFU. Besides, the ED99 in the experiment on Candida albicans [7] was below 0.1 µg/kg. Also, the survival at 0.03 mg/kg in the experiment with Aspergillus fumigatus [10] is 50%. The IC50 in experiment [13] amounted to 1 ng/mL. For the same molecule, the MIC came to 0.06 µg/mL (≈ 0.0549 µM) with Candida albicans [14] and 0.25 µg/mL in the experiment with Candida albicans [18]. Besides, the survival at 0.125 mg/kg in the experiment on Aspergillus fumigatus [16] worked out at 60%. Besides, the ED50 in the experiment with Aspergillus fumigatus [17] turned out to be 0.07 mg/kg. Also, the ED90 with Aspergillus fumigatus [19] is 0.83 mg/kg. In addition, the survival at 2 mg/kg in the experiment with Aspergillus fumigatus [20] was found to be 90%.
